According to ChEMBL document CHEMBL1138746, “Indolebutylamines as selective 5-HT(1A) agonists” (J Med Chem, 2004):

Key:
[1] = molecular target: T1, 5-hydroxytryptamine receptor 1A (Rattus norvegicus, UniProt P19327); assay: Inhibition of 8-OH DPAT bindign to rat hydroxytryptamine 1A receptor in hippocampal membranes
T1 sequence (P19327 whole entry): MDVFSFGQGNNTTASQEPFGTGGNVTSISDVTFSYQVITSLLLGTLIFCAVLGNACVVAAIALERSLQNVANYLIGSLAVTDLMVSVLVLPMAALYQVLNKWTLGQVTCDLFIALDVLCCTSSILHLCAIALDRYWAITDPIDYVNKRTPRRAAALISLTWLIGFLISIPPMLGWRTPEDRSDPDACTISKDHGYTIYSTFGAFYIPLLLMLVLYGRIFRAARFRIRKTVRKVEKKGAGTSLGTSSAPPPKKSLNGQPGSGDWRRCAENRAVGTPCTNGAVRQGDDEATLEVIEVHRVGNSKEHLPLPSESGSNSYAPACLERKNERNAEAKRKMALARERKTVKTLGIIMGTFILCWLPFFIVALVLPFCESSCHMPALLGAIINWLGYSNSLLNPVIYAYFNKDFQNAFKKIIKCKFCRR

[2] = Inhibition of hydroxytryptamine 1D receptor
[3] = Inhibition of hydroxytryptamine 2C receptor
D(3) dopamine receptor = D(3) dopamine receptor (Homo sapiens, UniProt P35462); assay: Inhibition of dopamine D3 receptor
D(2) dopamine receptor = D(2) dopamine receptor (Rattus norvegicus, UniProt P61169); assay: Displacement of [3H]spiperone from dopamine D2 receptor of rat striatal membranes; type: cell membranes, Membrane
Summary of the method: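 Rat striatal membranes (0.3–1.0 mg protein/mL) were incubated with 0.1 nM [3H]spiperone in Tris-HCl buffer (pH 7.1) containing 120 mmol/L NaCl, 5 mmol/L KCl, 1 mmol/L CaCl2, 1 mmol/L MgCl2 and 0.1% ascorbic acid, at 37 °C for 15 min. Bound ligand was separated by filtration with three ice-cold washes. Nonspecific binding was defined with 1 mmol/L (+)-butaclamol. IC50 (50% inhibition of binding) came from 5–10 concentrations, each in triplicate.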

[4] = Inhibition of hydroxytryptamine 2A receptor
[5] = molecular target: T2, Adrenergic receptor alpha-1 (Homo sapiens, UniProt P35348+P25100+P35368); assay: Inhibition of Alpha-1 adrenergic receptor; type: protein assay
T2 sequence (P35348 whole entry): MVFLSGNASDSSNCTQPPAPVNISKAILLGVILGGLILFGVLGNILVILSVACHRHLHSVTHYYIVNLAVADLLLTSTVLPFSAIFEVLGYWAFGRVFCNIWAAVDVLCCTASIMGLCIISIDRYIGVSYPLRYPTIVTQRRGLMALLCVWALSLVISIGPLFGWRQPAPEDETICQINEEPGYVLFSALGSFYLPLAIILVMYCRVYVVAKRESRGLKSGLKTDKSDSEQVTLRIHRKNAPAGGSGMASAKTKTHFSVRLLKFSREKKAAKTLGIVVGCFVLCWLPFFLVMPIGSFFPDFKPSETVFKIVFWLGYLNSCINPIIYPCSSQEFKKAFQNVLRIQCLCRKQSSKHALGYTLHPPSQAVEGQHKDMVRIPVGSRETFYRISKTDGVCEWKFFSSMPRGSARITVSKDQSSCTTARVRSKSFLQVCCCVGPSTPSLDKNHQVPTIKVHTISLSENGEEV
T2 sequence (P25100 whole entry): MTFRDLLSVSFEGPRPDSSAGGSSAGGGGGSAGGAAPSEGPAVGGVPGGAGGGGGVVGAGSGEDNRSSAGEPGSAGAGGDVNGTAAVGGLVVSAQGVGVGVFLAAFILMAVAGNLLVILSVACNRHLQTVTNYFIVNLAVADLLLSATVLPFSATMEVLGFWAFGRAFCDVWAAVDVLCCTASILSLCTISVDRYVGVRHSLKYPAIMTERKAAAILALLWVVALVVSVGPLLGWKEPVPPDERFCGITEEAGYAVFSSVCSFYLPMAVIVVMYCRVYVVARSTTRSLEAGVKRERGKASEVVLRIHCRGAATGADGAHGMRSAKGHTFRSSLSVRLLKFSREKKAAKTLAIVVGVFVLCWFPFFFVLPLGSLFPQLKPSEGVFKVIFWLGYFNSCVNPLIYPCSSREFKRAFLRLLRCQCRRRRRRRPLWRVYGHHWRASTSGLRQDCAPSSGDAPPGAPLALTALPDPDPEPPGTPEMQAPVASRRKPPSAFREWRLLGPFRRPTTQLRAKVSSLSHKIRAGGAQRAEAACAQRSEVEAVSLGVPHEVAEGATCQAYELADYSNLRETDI
T2 sequence (P35368 whole entry): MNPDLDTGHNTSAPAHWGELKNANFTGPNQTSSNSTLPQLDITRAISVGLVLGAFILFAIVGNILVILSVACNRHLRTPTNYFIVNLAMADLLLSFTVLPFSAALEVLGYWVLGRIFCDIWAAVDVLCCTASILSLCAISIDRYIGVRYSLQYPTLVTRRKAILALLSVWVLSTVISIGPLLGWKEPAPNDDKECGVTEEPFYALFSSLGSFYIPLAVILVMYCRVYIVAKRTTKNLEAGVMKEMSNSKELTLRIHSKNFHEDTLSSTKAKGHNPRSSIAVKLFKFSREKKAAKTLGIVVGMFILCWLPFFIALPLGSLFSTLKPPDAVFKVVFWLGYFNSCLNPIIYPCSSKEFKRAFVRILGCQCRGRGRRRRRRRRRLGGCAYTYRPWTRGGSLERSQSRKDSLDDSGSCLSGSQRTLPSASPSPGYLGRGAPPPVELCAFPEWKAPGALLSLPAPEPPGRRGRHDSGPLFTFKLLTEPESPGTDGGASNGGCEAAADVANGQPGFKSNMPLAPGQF

[6] = Inhibition of Histamine H1 receptor
D(4) dopamine receptor = molecular target: T3, D(4) dopamine receptor (Homo sapiens, UniProt P21917); assay: Inhibition of dopamine D4 receptor
T3 sequence (P21917 whole entry): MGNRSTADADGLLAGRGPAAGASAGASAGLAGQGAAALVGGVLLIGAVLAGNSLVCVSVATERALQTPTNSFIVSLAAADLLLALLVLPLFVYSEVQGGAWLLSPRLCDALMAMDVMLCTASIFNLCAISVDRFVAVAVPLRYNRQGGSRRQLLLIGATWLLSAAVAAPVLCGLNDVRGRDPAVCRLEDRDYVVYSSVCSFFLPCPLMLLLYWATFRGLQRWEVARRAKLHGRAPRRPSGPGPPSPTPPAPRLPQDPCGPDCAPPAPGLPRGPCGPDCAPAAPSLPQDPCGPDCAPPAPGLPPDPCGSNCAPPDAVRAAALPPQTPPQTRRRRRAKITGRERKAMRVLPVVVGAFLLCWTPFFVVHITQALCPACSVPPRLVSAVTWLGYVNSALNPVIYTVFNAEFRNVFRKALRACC

D(2) dopamine receptor, sequence (P61169 whole entry): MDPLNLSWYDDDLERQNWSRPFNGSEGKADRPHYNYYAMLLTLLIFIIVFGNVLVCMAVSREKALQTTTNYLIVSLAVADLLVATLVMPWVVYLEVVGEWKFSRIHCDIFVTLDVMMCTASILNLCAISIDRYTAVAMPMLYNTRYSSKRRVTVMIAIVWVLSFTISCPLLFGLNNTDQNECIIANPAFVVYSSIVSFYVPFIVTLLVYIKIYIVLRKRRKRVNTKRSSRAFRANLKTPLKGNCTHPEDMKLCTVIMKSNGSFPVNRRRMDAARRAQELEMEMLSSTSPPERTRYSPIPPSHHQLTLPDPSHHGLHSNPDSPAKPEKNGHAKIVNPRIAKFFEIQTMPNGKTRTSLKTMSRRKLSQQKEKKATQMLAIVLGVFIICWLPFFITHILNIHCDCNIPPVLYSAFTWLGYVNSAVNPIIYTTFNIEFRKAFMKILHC
D(3) dopamine receptor, sequence (P35462 whole entry): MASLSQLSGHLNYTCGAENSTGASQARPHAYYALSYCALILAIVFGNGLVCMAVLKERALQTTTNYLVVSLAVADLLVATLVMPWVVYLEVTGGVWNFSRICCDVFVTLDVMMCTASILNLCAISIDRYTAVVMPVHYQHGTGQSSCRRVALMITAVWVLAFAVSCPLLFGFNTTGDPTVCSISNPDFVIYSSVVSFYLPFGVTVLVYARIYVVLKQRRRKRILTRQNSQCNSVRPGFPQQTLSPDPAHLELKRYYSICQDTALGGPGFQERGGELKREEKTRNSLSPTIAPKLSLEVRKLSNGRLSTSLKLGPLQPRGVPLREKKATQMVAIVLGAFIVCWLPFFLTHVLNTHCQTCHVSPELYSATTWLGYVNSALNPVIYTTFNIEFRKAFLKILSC

For O=C1c2ccccc2S(=O)(=O)N1CCCCN1CCN(c2ncccn2)CC1 [IPSAPIRONE], which IC50 [1] is on record?
Its IC50 is 8.2 nM.

And the IC50 [2]?
The IC50 was 3000 nM.

What about the IC50 [3] of the same compound?
The IC50 was > 1000 nM.

And the IC50 (D(3) dopamine receptor)?
The IC50 was 1200 nM.

And the IC50 (D(2) dopamine receptor)?
The IC50 was 2900 nM.

And the IC50 [4]?
The IC50 was 2600 nM.

And the IC50 [5]?
The IC50 was 500 nM.

And the IC50 [6]?
The IC50 was 24 nM.

What about the IC50 (D(4) dopamine receptor) of the same compound?
The IC50 was 1800 nM.
